ChEMBL document CHEMBL3102805, “Truncated Orexin Peptides: Structure-Activity Relationship Studies” (ACS Med Chem Lett, 2013)
Where a SMILES comes first, the peptide text is derived from it.

Columns and labels:
Orexin receptor type 2 = target: T1, Orexin receptor type 2 (Homo sapiens, UniProt O43614); test: Agonist activity at human OX2 receptor overexpressed in CHO-RD-HGA16 cells assessed as calcium mobilization after 15 mins by fluorescence assay; type: functional, cell-based
T1 sequence (O43614 whole entry): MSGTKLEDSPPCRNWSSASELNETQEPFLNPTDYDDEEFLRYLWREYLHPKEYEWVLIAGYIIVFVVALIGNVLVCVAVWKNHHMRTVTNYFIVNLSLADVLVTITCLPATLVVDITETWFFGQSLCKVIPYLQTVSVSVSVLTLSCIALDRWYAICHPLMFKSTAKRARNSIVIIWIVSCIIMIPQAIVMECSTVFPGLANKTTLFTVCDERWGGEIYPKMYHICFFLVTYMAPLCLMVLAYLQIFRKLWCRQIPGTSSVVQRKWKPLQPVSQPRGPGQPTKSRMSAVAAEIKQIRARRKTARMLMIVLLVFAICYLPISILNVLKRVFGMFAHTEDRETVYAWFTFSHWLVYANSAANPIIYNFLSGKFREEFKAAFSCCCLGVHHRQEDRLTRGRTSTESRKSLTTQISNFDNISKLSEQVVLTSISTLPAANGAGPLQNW

[1] = target: T2, Orexin/Hypocretin receptor type 1 (Homo sapiens, UniProt O43613); test: Agonist activity at human OX1 receptor overexpressed in CHO-RD-HGA16 cells assessed as calcium mobilization after 15 mins by fluorescence assay; type: functional, cell-based
T2 sequence (O43613 whole entry): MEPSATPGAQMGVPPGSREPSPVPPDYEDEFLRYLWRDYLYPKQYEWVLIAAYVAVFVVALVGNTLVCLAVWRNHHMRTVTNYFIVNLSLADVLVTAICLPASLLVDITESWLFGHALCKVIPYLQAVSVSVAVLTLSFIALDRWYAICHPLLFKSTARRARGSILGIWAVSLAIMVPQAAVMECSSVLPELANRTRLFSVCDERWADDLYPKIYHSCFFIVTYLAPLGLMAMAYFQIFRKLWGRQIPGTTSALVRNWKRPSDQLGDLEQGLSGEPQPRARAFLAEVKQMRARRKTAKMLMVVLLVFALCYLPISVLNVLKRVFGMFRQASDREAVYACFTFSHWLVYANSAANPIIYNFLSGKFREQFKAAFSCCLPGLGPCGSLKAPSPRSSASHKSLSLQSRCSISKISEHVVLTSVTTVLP
Summary of the method: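 EC50 from 8-point half-log concentration-response curves. Values are means of at least three independent experiments in duplicate, with SEM, or means of two independent duplicate experiments.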

Homo sapiens = species on record: Homo sapiens; test: Selectivity ratio of EC50 for human OX2 receptor to EC50 for human OX1 receptor

SMILES | EC50 (Orexin receptor type 2) | EC50 [1] | Ratio EC50 (Homo sapiens)
CC[C@H](C)[C@H](NC(=O)CNC(=O)[C@H](C)NC(=O)[C@H](C)NC(=O)[C@@H](Cc1cnc[nH]1)NC(=O)[C@H](CC(N)=O)NC(=O)CNC(=O)[C@H](C)NC(=O)CNC(=O)[C@H](Cc1cnc[nH]1)NC(=O)[C@H](CC(C)C)NC(=O)[C@H](CC(C)C)NC(=O)[C@H](CCC(=O)O)NC(=O)[C@@H](N)Cc1ccc(O)cc1)C(=O)N[C@@H](CC(C)C)C(=O)N[C@H](C(=O)N[C@@H](CC(C)C)C(N)=O)[C@@H](C)O | 1760 nM | 5700 nM | 0.3
CC[C@H](C)[C@H](NC(=O)CNC(=O)[C@H](C)NC(=O)[C@H](C)NC(=O)[C@H](Cc1cnc[nH]1)NC(=O)[C@H](CC(N)=O)NC(=O)CNC(=O)[C@H](C)NC(=O)CNC(=O)[C@H](Cc1cnc[nH]1)NC(=O)[C@H](CC(C)C)NC(=O)[C@H](CC(C)C)NC(=O)[C@H](CCC(=O)O)NC(=O)[C@H](N)Cc1ccc(O)cc1)C(=O)N[C@@H](CC(C)C)C(=O)N[C@H](C(=O)N[C@@H](CC(C)C)C(N)=O)[C@@H](C)O | 3220 nM | 1360 nM | 2.4
CC[C@H](C)[C@H](NC(=O)CNC(=O)[C@H](C)NC(=O)[C@H](C)NC(=O)[C@H](Cc1cnc[nH]1)NC(=O)[C@H](CC(N)=O)NC(=O)CNC(=O)[C@H](C)NC(=O)CNC(=O)[C@H](Cc1cnc[nH]1)NC(=O)[C@H](CC(C)C)NC(=O)[C@H](CC(C)C)NC(=O)[C@@H](CCC(=O)O)NC(=O)[C@@H](N)Cc1ccc(O)cc1)C(=O)N[C@@H](CC(C)C)C(=O)N[C@H](C(=O)N[C@@H](CC(C)C)C(N)=O)[C@@H](C)O | 2140 nM | 739 nM | 2.9
CC[C@H](C)[C@H](NC(=O)CNC(=O)[C@H](C)NC(=O)[C@H](C)NC(=O)[C@H](Cc1cnc[nH]1)NC(=O)[C@H](CC(N)=O)NC(=O)CNC(=O)[C@H](C)NC(=O)CNC(=O)[C@H](Cc1cnc[nH]1)NC(=O)[C@H](CC(C)C)NC(=O)[C@H](CC(C)C)NC(=O)[C@H](CCC(=O)O)NC(=O)[C@@H]1CCCN1)C(=O)N[C@@H](CC(C)C)C(=O)N[C@H](C(=O)N[C@@H](CC(C)C)C(N)=O)[C@@H](C)O (H-PELLHGAGNHAAGILTL-NH2) | 3250 nM | 1370 nM | 2.4
CC[C@H](C)[C@H](NC(=O)CNC(=O)[C@H](C)NC(=O)[C@H](C)NC(=O)[C@H](Cc1cnc[nH]1)NC(=O)[C@H](CC(N)=O)NC(=O)CNC(=O)[C@H](C)NC(=O)CNC(=O)[C@H](Cc1cnc[nH]1)NC(=O)[C@H](CC(C)C)NC(=O)[C@H](CC(C)C)NC(=O)[C@H](CCC(=O)O)NC(=O)[C@H](Cc1ccc(O)cc1)NC(=O)[C@H](CC(C)C)NC(=O)[C@@H](N)CCCNC(=N)N)C(=O)N[C@@H](CC(C)C)C(=O)N[C@H](C(=O)N[C@@H](CC(C)C)C(N)=O)[C@@H](C)O (H-RLYELLHGAGNHAAGILTL-NH2) | 976 nM | 64 nM | 
CC[C@H](C)[C@H](NC(=O)CNC(=O)[C@H](C)NC(=O)[C@H](C)NC(=O)[C@H](Cc1c[nH]cn1)NC(=O)[C@H](CC(N)=O)NC(=O)CNC(=O)[C@H](C)NC(=O)CNC(=O)[C@H](Cc1c[nH]cn1)NC(=O)[C@H](CC(C)C)NC(=O)[C@H](CC(C)C)NC(=O)[C@H](CCC(=O)O)NC(=O)[C@H](Cc1ccc(O)cc1)NC(=O)[C@H](CC(C)C)NC(=O)[C@@H](N)CCCN=C(N)N)C(=O)N[C@@H](CC(C)C)C(=O)N[C@H](C(=O)N[C@@H](CC(C)C)C(N)=O)[C@@H](C)O (H-RLYELLHGAGNHAAGILTL-NH2) |  |  | 15

Continued, values first:

EC50 (Orexin receptor type 2) | EC50 [1] | Ratio EC50 (Homo sapiens) | SMILES
1250 nM | 1900 nM | 0.7 | CC[C@H](C)[C@H](NC(=O)CNC(=O)[C@H](C)NC(=O)[C@@H](C)NC(=O)[C@H](Cc1cnc[nH]1)NC(=O)[C@H](CC(N)=O)NC(=O)CNC(=O)[C@H](C)NC(=O)CNC(=O)[C@H](Cc1cnc[nH]1)NC(=O)[C@H](CC(C)C)NC(=O)[C@H](CC(C)C)NC(=O)[C@H](CCC(=O)O)NC(=O)[C@@H](N)Cc1ccc(O)cc1)C(=O)N[C@@H](CC(C)C)C(=O)N[C@H](C(=O)N[C@@H](CC(C)C)C(N)=O)[C@@H](C)O
263 nM | 526 nM | 0.5 | CC[C@H](C)[C@H](NC(=O)CNC(=O)[C@H](C)NC(=O)[C@H](C)NC(=O)[C@H](Cc1cnc[nH]1)NC(=O)[C@H](CC(N)=O)NC(=O)CNC(=O)[C@H](C)NC(=O)CNC(=O)[C@H](Cc1cnc[nH]1)NC(=O)[C@H](CC(C)C)NC(=O)[C@@H](CC(C)C)NC(=O)[C@H](CCC(=O)O)NC(=O)[C@@H](N)Cc1ccc(O)cc1)C(=O)N[C@@H](CC(C)C)C(=O)N[C@H](C(=O)N[C@@H](CC(C)C)C(N)=O)[C@@H](C)O
156 nM | 535 nM | 0.3 | CC[C@H](C)[C@H](NC(=O)CNC(=O)[C@H](C)NC(=O)[C@H](C)NC(=O)[C@H](Cc1cnc[nH]1)NC(=O)[C@H](CC(N)=O)NC(=O)CNC(=O)[C@H](C)NC(=O)CNC(=O)[C@H](Cc1cnc[nH]1)NC(=O)[C@@H](CC(C)C)NC(=O)[C@H](CC(C)C)NC(=O)[C@H](CCC(=O)O)NC(=O)[C@@H](N)Cc1ccc(O)cc1)C(=O)N[C@@H](CC(C)C)C(=O)N[C@H](C(=O)N[C@@H](CC(C)C)C(N)=O)[C@@H](C)O
610 nM | 1560 nM | 0.4 | CC[C@H](C)[C@H](NC(=O)CNC(=O)[C@H](C)NC(=O)[C@H](C)NC(=O)[C@H](Cc1cnc[nH]1)NC(=O)[C@H](CC(N)=O)NC(=O)CNC(=O)[C@H](C)NC(=O)CNC(=O)[C@@H](Cc1cnc[nH]1)NC(=O)[C@H](CC(C)C)NC(=O)[C@H](CC(C)C)NC(=O)[C@H](CCC(=O)O)NC(=O)[C@@H](N)Cc1ccc(O)cc1)C(=O)N[C@@H](CC(C)C)C(=O)N[C@H](C(=O)N[C@@H](CC(C)C)C(N)=O)[C@@H](C)O
1920 nM | 3070 nM | 0.6 | CC[C@H](C)[C@H](NC(=O)CNC(=O)[C@H](C)NC(=O)[C@H](C)NC(=O)[C@H](Cc1cnc[nH]1)NC(=O)[C@H](CC(N)=O)NC(=O)CNC(=O)[C@@H](C)NC(=O)CNC(=O)[C@H](Cc1cnc[nH]1)NC(=O)[C@H](CC(C)C)NC(=O)[C@H](CC(C)C)NC(=O)[C@H](CCC(=O)O)NC(=O)[C@@H](N)Cc1ccc(O)cc1)C(=O)N[C@@H](CC(C)C)C(=O)N[C@H](C(=O)N[C@@H](CC(C)C)C(N)=O)[C@@H](C)O
187 nM | 8.29 nM |  | CC[C@H](C)[C@H](NC(=O)CNC(=O)[C@H](C)NC(=O)[C@H](C)NC(=O)[C@H](Cc1cnc[nH]1)NC(=O)[C@H](CC(N)=O)NC(=O)CNC(=O)[C@H](C)NC(=O)CNC(=O)[C@H](Cc1cnc[nH]1)NC(=O)[C@H](CC(C)C)NC(=O)[C@H](CC(C)C)NC(=O)[C@H](CCC(=O)O)NC(=O)[C@@H](N)Cc1ccc(O)cc1)C(=O)N[C@@H](CC(C)C)C(=O)N[C@H](C(=O)N[C@@H](CC(C)C)C(N)=O)[C@@H](C)O
 |  | 23 | CC[C@H](C)[C@H](NC(=O)CNC(=O)[C@H](C)NC(=O)[C@H](C)NC(=O)[C@H](Cc1c[nH]cn1)NC(=O)[C@H](CC(N)=O)NC(=O)CNC(=O)[C@H](C)NC(=O)CNC(=O)[C@H](Cc1c[nH]cn1)NC(=O)[C@H](CC(C)C)NC(=O)[C@H](CC(C)C)NC(=O)[C@H](CCC(=O)O)NC(=O)[C@@H](N)Cc1ccc(O)cc1)C(=O)N[C@@H](CC(C)C)C(=O)N[C@H](C(=O)N[C@@H](CC(C)C)C(N)=O)[C@@H](C)O
4820 nM | 1910 nM | 2.5 | CC[C@H](C)[C@H](NC(=O)CNC(=O)[C@H](C)NC(=O)[C@H](C)NC(=O)[C@H](Cc1cnc[nH]1)NC(=O)[C@H](CC(N)=O)NC(=O)CNC(=O)[C@H](C)NC(=O)CNC(=O)[C@H](Cc1cnc[nH]1)NC(=O)[C@H](CC(C)C)NC(=O)[C@H](CC(C)C)NC(=O)[C@H](CCC(=O)O)NC(=O)[C@H](C)N)C(=O)N[C@@H](CC(C)C)C(=O)N[C@H](C(=O)N[C@@H](CC(C)C)C(N)=O)[C@@H](C)O (H-AELLHGAGNHAAGILTL-NH2)
947 nM | 1380 nM | 0.7 | CC[C@H](C)[C@H](NC(=O)CNC(=O)[C@H](C)NC(=O)[C@H](C)NC(=O)[C@H](Cc1c[nH]cn1)NC(=O)[C@H](CC(N)=O)NC(=O)CNC(=O)[C@H](C)NC(=O)CNC(=O)[C@H](Cc1c[nH]cn1)NC(=O)[C@H](CC(C)C)NC(=O)[C@@H](N)CC(C)C)C(=O)N[C@@H](CC(C)C)C(=O)N[C@H](C(=O)N[C@@H](CC(C)C)C(N)=O)[C@@H](C)O (H-LLHGAGNHAAGILTL-NH2)
